Key:
MARK4 (NLuc-MARK4) = biological target: T1, MARK4 (NLuc-MARK4) (Homo sapiens, UniProt Q96L34); test: NanoBRET cellular target engagement assay; type: cell-based; conditions: HEK293, 0.5 μM tracer K-5; n = 1 where no error, SEM n = 2
T1 sequence (Q96L34 1-752): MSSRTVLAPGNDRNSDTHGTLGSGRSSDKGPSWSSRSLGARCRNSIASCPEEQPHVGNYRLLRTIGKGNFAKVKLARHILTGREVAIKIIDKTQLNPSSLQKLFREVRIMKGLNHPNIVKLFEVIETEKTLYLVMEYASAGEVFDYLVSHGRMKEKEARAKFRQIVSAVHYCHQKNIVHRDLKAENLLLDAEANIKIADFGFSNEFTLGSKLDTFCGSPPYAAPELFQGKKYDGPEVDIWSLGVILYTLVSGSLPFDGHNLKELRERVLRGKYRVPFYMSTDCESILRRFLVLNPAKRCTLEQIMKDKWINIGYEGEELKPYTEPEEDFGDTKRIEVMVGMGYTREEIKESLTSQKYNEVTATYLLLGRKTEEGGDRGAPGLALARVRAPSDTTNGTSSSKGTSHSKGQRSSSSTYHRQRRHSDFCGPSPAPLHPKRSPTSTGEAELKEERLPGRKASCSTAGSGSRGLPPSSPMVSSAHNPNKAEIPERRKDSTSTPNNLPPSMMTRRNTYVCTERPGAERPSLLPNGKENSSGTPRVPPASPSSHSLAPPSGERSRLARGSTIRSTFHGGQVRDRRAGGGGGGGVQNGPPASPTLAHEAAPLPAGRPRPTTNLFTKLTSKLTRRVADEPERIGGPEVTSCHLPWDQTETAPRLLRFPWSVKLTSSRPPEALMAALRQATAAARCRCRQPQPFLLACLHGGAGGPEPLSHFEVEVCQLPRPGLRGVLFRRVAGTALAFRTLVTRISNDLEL

[1] = test system: 403 wild-type (WT) human kinases; test: DiscoverX scanMAX kinome-wide selectivity screen; type: binding; conditions: 403 WT human kinases; for no. kinases with PoC < 10: DiscoverX scanMAX, 1 μM; for S10 (1 μM): Percentage of screened kinases with PoC values < 10 at 1 μM
PAMPA permeability = type: in vitro ADME; conditions: PBS pH 7.4, 5 h incubation
In short: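 DMSO stocks of test compound were diluted in PBS pH 7.4 and added to the donor side of a precoated PAMPA plate, with PBS pH 7.4 as acceptor, for 5 h. Both compartments were quantified by chemiluminescent nitrogen detection against a calibration curve, with background nitrogen corrected. Effective permeability was calculated from donor and acceptor concentrations, using measured rather than assumed solubility.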

16-member kinase panel = test: Eurofins custom enzymatic kinase panel, count of kinases inhibited; type: biochemical; conditions: 16-member Eurofins panel, 1 μM
In short: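 Radiometric kinase assays were run with ATP at Km. Each test compound was tested at a single concentration of 1 μM, in duplicate, against each panel kinase, with results as percent of control. The count is the number of kinases at ≤ 10 PoC, i.e. inhibited ≥ 90%.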

DRAK1 (DRAK1-NLuc) = biological target: T2, DRAK1 (DRAK1-NLuc) (Homo sapiens, UniProt Q9UEE5); test: NanoBRET cellular target engagement assay; type: cell-based; conditions: HEK293, 0.5 μM tracer K-9; n = 1 where no error, SEM n = 3
T2 sequence (Q9UEE5 1-414): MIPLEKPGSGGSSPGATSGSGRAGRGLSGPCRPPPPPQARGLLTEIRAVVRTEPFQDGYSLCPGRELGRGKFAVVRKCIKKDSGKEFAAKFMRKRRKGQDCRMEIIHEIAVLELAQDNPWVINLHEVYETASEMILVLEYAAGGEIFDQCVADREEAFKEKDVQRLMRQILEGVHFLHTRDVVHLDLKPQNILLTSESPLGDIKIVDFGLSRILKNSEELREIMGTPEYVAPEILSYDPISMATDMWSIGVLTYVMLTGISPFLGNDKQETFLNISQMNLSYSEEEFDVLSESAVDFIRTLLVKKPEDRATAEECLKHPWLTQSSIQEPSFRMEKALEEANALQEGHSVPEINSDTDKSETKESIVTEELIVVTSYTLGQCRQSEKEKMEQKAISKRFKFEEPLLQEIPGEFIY

MARK3 (NLuc-MARK3) = MARK3 (NLuc-MARK3) (Homo sapiens, UniProt P27448); test: NanoBRET cellular target engagement assay; type: cell-based; conditions: HEK293, 0.5 μM tracer K-9; n = 1 where no error, SEM n = 2
Sequence of MARK3 (NLuc-MARK3) (P27448 whole entry): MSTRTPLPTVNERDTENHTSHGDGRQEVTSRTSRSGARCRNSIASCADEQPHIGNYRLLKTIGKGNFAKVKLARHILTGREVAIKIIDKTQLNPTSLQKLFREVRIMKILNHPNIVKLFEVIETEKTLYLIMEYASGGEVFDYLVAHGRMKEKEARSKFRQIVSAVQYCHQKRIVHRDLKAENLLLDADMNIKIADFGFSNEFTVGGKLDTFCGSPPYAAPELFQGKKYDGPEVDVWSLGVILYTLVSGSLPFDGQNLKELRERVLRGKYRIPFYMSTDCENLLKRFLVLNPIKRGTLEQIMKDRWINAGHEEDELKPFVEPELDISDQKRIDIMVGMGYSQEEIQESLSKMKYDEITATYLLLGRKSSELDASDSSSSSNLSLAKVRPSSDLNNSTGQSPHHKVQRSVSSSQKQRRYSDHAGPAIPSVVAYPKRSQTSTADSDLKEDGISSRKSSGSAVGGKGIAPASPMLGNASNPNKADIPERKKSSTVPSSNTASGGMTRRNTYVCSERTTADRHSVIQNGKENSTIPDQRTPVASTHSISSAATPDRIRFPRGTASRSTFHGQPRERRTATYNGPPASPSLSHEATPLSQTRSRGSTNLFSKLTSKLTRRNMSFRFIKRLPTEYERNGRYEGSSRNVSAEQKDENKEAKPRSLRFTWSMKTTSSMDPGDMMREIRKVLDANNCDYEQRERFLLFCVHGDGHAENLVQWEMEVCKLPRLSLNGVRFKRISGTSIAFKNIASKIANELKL

TBK1 (NLuc-TBK1) = biological target: T3, TBK1 (NLuc-TBK1) (Homo sapiens, UniProt Q9UHD2); test: NanoBRET cellular target engagement assay; type: cell-based; conditions: HEK293, 0.5 μM tracer K-5; n = 1 where no error, SEM n = 3
T3 sequence (Q9UHD2 1-729): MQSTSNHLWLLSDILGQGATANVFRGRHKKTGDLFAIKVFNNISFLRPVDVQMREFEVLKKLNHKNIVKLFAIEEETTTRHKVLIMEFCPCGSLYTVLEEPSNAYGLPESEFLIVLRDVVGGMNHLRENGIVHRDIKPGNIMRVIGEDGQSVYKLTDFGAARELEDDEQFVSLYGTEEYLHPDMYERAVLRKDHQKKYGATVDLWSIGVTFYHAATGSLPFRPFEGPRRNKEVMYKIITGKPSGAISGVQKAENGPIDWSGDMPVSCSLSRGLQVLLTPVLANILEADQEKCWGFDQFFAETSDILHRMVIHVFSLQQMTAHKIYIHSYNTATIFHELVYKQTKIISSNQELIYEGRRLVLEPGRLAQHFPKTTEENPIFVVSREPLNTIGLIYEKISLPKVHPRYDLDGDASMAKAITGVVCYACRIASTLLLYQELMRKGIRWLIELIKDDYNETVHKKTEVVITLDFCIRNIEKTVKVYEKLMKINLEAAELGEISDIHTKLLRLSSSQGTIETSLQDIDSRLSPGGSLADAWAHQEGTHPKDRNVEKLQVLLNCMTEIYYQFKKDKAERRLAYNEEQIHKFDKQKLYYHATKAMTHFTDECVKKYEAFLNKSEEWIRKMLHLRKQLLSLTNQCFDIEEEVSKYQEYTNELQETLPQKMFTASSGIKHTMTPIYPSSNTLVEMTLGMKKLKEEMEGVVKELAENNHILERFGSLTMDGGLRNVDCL
In short: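 HEK293 cells were grown in DMEM with 10% FBS at 37 °C under 5% CO2, passaged every 72 h with trypsin and kept below confluency. Cells expressed NanoLuc fusions (DRAK1-NLuc or NLuc-TBK1). Dose–response was run per the manufacturer's protocol, with 0.5 μM tracer K-9 for DRAK1 and 0.5 μM tracer K-5 for TBK1. SEM was reported where assays were repeated.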

Row | MARK4 NanoBRET IC50 (MARK4 (NLuc-MARK4)) | Pe (permeability coefficient, PAMPA) (PAMPA permeability) | no. kinases ≤ 10 PoC in enzyme panel (16-member kinase panel) | DRAK1 NanoBRET IC50 (DRAK1 (DRAK1-NLuc)) | MARK3 NanoBRET IC50 (MARK3 (NLuc-MARK3)) | TBK1 NanoBRET IC50 (TBK1 (NLuc-TBK1)) | Structure (SMILES) | no. kinases with PoC < 10 [1] | S10 (1 μM) [1]
1 | submicromolar | low permeability | 6 |  |  |  | c1cc(CN2CCOCC2)cc(Nc2ncc(C3CC3)c(NCCc3c[nH]cn3)n2)c1 [Compound 14, N^4-(2-(1H-Imidazol-4-yl)ethyl)-5-cyclopropyl-N^2-(3-(morpholinomethyl)phenyl)pyrimidine-2,4-diamine] | 27 | 0.067
2 |  |  | 1 |  |  |  | c1cc(CN2CCOCC2)cc(Nc2nccc(NCCc3cnc[nH]3)n2)c1 [Compound 20, N^4-(2-(1H-Imidazol-5-yl)ethyl)-N^2-(3-(morpholinomethyl)phenyl)pyrimidine-2,4-diamine] | 9 | 0.022
3 | submicromolar | low permeability | 9 | submicromolar |  |  | O=C(NCCCNc1nc(Nc2cccc(NC(=O)N3CCCC3)c2)ncc1C1CC1)C1CCC1 [Compound 22, N-(3-((4-((3-(Cyclobutanecarboxamido)propyl)amino)-5-cyclopropylpyrimidin-2-yl)amino)-phenyl)pyrrolidine-1-carboxamide] | 30 | 0.074
4 | submicromolar | low permeability | 13 | submicromolar | submicromolar |  | Brc1cnc(Nc2cccc(CN3CCOCC3)c2)nc1NCCc1c[nH]cn1 [Compound 9, N^4-(2-(1H-Imidazol-4-yl)ethyl)-5-bromo-N^2-(3-(morpholinomethyl)phenyl)pyrimidine-2,4-diamine] | 94 | 0.233
5 |  | low permeability | 14 |  |  |  | O=C(Nc1cccc(Nc2ncc(Br)c(NCCc3cnc[nH]3)n2)c1)N1CCCC1 [BX-912, reference compound] |  | 
6 |  |  | 0 |  |  |  | Cc1nn(CC(F)(F)F)cc1Nc1nccc(NCCCNC(=O)C2CCC2)n1 [Compound 8, N-(3-((2-((3-Methyl-1-(2,2,2-trifluoroethyl)-1H-pyrazol-4-yl)amino)pyrimidin-4-yl)amino)-propyl)cyclobutanecarboxamide] | 1 | 
7 |  |  | 0 |  |  |  | Cc1nn(CC(F)(F)F)cc1Nc1ncc(Br)c(NCCc2cnc[nH]2)n1 [Compound 10, N^4-(2-(1H-Imidazol-5-yl)ethyl)-5-bromo-N^2-(3-methyl-1-(2,2,2-trifluoroethyl)-1H-pyrazol-4-yl)pyrimidine-2,4-diamine] | 28 | 0.069
8 |  | low permeability | 1 |  |  |  | NS(=O)(=O)c1ccc(CNc2nc(Nc3cccc(CN4CCOCC4)c3)ncc2C2CC2)cc1 [Compound 11, 4-(((5-Cyclopropyl-2-((3-(morpholinomethyl)phenyl)amino)pyrimidin-4-yl)amino)methyl)-benzenesulfonamide] | 3 | 0.007
9 |  | below the limit of quantitation | 0 |  |  |  | Cc1nn(CC(F)(F)F)cc1Nc1nccc(NCc2ccc(S(N)(=O)=O)cc2)n1 [Compound 12, 4-(((2-((3-Methyl-1-(2,2,2-trifluoroethyl)-1H-pyrazol-4-yl)amino)pyrimidin-4-yl)amino)methyl)benzenesulfonamide] | 1 | 
10 |  |  | 13 |  |  |  | CN1CCc2cc(Nc3ncc(C4CC4)c(NCCCNC(=O)C4CCC4)n3)ccc2C1 [MRT68921, reference compound] |  | 
11 |  | below the limit of quantitation | 4 |  |  |  | NS(=O)(=O)c1ccc(CNc2nc(Nc3cccc(CN4CCOCC4)c3)ncc2Br)cc1 [Compound 6, 4-(((5-Bromo-2-((3-(morpholinomethyl)phenyl)amino)pyrimidin-4-yl)amino)methyl)benzenesulfonamide] | 19 | 
12 |  |  | 7 | submicromolar |  | submicromolar | Cc1nn(CC(F)(F)F)cc1Nc1ncc(Br)c(NCCCNC(=O)C2CCC2)n1 [Compound 7, N-(3-((5-Bromo-2-((3-methyl-1-(2,2,2-trifluoroethyl)-1H-pyrazol-4-yl)amino)pyrimidin-4-yl)amino)propyl)cyclobutanecarboxamide] | 62 | 0.154
13 |  |  | 1 |  |  |  | NS(=O)(=O)c1ccc(CNc2nc(Nc3cccc(NC(=O)N4CCCC4)c3)ncc2C2CC2)cc1 [Compound 21, N-(3-((5-Cyclopropyl-4-((4-sulfamoylbenzyl)amino)pyrimidin-2-yl)amino)phenyl)pyrrolidine-1-carboxamide] | 1 | 
14 |  | below the limit of quantitation | 1 |  |  | submicromolar | Cc1nn(CC(F)(F)F)cc1Nc1ncc(Br)c(NCc2ccc(S(N)(=O)=O)cc2)n1 [GSK8612, 4-(((5-Bromo-2-((3-methyl-1-(2,2,2-trifluoroethyl)-1H-pyrazol-4-yl)amino)pyrimidin-4-yl)-amino)methyl)benzenesulfonamide, reference compound] | 8 | 
15 |  |  | 12 | submicromolar |  |  | O=C(NCCCNc1nc(Nc2cccc(CN3CCOCC3)c2)ncc1C1CC1)C1CCC1 [MRT67307, reference compound] |  | 

Reference: paper PMC8802302 (Journal of Medicinal Chemistry, 2021)
